Values after ≈ are worked out from the molar mass of the structure shown.
Assays:
Format in all cases: functional
[1] = system: Candida albicans; experiment: Minimum inhibitory concentration tested in vitro against Candida albicans
Procedure, shortened: (§1)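 Robotic broth microdilution: DMSO stocks diluted in broth to a starting 20 µg/mL, serial 2-fold dilutions. Yeasts grown on Sabouraud dextrose agar, 35°C, 24 h, suspended in saline and adjusted to 1 × 10^5 conidia/mL in Sabouraud dextrose broth (hemacytometer count).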

[2] = system: Cryptococcus neoformans; experiment: Minimum inhibitory concentration tested in vitro against Cryptococcus neoformans; procedure, shortened: as §1
[3] = system: Mus musculus; experiment: Effective dose against Candida albicans tested in infected mice on intraperitoneal administration; conditions: ip
Procedure, shortened: (§2)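 C. albicans systemic infection in mice: 2 × 10^6 blastoconidia iv (0.1 mL, lateral tail vein). Dosed ip (0.2 mL) at 0, 4, 24 and 48 h post-infection at 20, 10 and 5.0 mg/kg, six mice per level, in 4.0% hydroxypropyl β cyclodextrin/sodium acetate pH 7.0/1.75% dextrose; vehicle-dosed infected controls (10). Morbidity/mortality followed 7 days; ED50 by Reed–Muench.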

[4] = system: Aspergillus fumigatus; experiment: Minimum inhibitory concentration tested in vitro against Aspergillus fumigatus
Procedure, shortened: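 A. fumigatus broth microdilution: spores teased from mycelia grown on potato dextrose agar into 0.1% Tween 80/saline, adjusted to 1 × 10^5 spores/mL in Sabouraud broth. Compounds from DMSO, starting at 20 µg/mL, serial 2-fold dilutions.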

[5] = system: Histoplasma capsulatum; experiment: Minimum inhibitory concentration tested in vitro against Histoplasma capsulatum
Procedure, shortened: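 Robotic broth microdilution. Compounds dissolved in 100% DMSO, diluted in broth to start at 20 µg/mL in the first wells after inoculum, then serial 2-fold dilutions. Conidia suspended in saline and adjusted to 1 × 10^5 conidia/mL in Sabouraud dextrose broth. Incubated 48 h at 35 °C in ambient air. MIC = lowest concentration inhibiting 90–100% of visible growth vs untreated controls.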

[6] = system: Candida parapsilosis; experiment: Minimum inhibitory concentration tested in vitro against Candida parapsilosis; procedure, shortened: as §1
[7] = system: Mus musculus; experiment: Effective dose administered intraperitoneally against Candida albicans infected mice; conditions: ip; procedure, shortened: as §2
[8] = Candida albicans, read-out: MIC
[9] = Cryptococcus neoformans, read-out: MIC
[10] = Aspergillus fumigatus, read-out: MIC
[11] = Histoplasma capsulatum, read-out: MIC
[12] = Lodderomyces parapsilosis, read-out: MIC

| SMILES | MIC [1, 8] | MIC [2, 9] | MIC [4, 10] | MIC [5, 11] | MIC [6, 12] | also measured |
| --- | --- | --- | --- | --- | --- | --- |
| C/C=C1/NC(=O)[C@H]([C@H](C)O)NC(=O)[C@H](CCN)NC(=O)[C@H](CCCCN)NC(=O)[C@H](CC(=O)O)NC(=O)[C@@H](CCN)NC(=O)[C@@H](NC(=O)CC(O)C(O)CCCCCCCCCC)COC(=O)[C@H]([C@H](O)CCl)NC(=O)[C@H]([C@H](O)C(=O)O)NC1=O (stereo not given in full) | 0.625 µg/mL (≈ 0.511 µM) | 0.078 µg/mL (≈ 0.0637 µM) | 10 µg/mL (≈ 8.17 µM) | – | – | ED50 [3]: 7.1 mg/kg |
| C/C=C1/NC(=O)[C@H]([C@H](C)O)NC(=O)[C@H](CCN)NC(=O)[C@H](CCCCN)NC(=O)[C@H](CC(=O)O)NC(=O)[C@@H](CCN)NC(=O)[C@@H](NC(=O)CCCCCCCCCCCCCCC)COC(=O)[C@H]([C@H](O)CCl)NC(=O)[C@H]([C@H](O)C(=O)O)NC1=O | 10 µg/mL (≈ 8.2 µM) | 1.25 µg/mL (≈ 1.02 µM) | – | 10 µg/mL (≈ 8.2 µM) | 10 µg/mL (≈ 8.2 µM) | – |
| C/C=C1/NC(=O)[C@H]([C@H](C)O)NC(=O)[C@H](CCN)NC(=O)[C@H](CCCCN)NC(=O)[C@H](CC(=O)O)NC(=O)[C@@H](CCN)NC(=O)[C@@H](NC(=O)C[C@@H](O)CCCCCCCCCCCCC)COC(=O)[C@H]([C@H](O)CCl)NC(=O)[C@H]([C@H](O)C(=O)O)NC1=O | 5 µg/mL (≈ 4.05 µM) | 5 µg/mL (≈ 4.05 µM) | 20 µg/mL (≈ 16.2 µM) | 5 µg/mL (≈ 4.05 µM) | 5 µg/mL (≈ 4.05 µM) | – |
| C/C=C1/NC(=O)[C@H]([C@H](C)O)NC(=O)[C@H](CCN)NC(=O)[C@H](CCCCN)NC(=O)[C@H](CC(=O)O)NC(=O)[C@@H](CCN)NC(=O)[C@@H](NC(=O)CC(O)CCCCCCCCC)COC(=O)[C@H]([C@H](O)CCl)NC(=O)[C@H]([C@H](O)C(=O)O)NC1=O (stereo not given in full) | 10 µg/mL (≈ 8.48 µM) | 1.25 µg/mL (≈ 1.06 µM) | > 20 µg/mL | – | – | – |
| C/C=C1/NC(=O)[C@H]([C@H](C)O)NC(=O)[C@H](CCN)NC(=O)[C@H](CCCCN)NC(=O)[C@H](CC(=O)O)NC(=O)[C@@H](CCN)NC(=O)[C@@H](NC(=O)CC(O)C(O)CCCCCCCCCCCC)COC(=O)[C@H]([C@H](O)CCl)NC(=O)[C@H]([C@H](O)C(=O)O)NC1=O (stereo not given in full) | 0.078 µg/mL (≈ 0.0623 µM) | 0.02 µg/mL (≈ 0.016 µM) | 1.25 µg/mL (≈ 0.999 µM) | – | – | ED50 [7]: > 5 mg/kg |
| C/C=C1/NC(=O)[C@H]([C@H](C)O)NC(=O)[C@H](CCN)NC(=O)[C@H](CCCCN)NC(=O)[C@H](CC(=O)O)NC(=O)[C@@H](CCN)NC(=O)[C@@H](NC(=O)CC(O)C(O)CCCCCCCCCCC)COC(=O)[C@H]([C@H](O)CCl)NC(=O)[C@H]([C@H](O)C(=O)O)NC1=O (stereo not given in full) | 2.5 µg/mL (≈ 2.02 µM) | 1.25 µg/mL (≈ 1.01 µM) | > 20 µg/mL | – | – | – |
| C/C=C1/NC(=O)[C@H]([C@H](C)O)NC(=O)[C@H](CCN)NC(=O)[C@H](CCCCN)NC(=O)[C@H](CC(=O)O)NC(=O)[C@@H](CCN)NC(=O)[C@@H](NC(=O)CC(O)CCCCCCCCCCC)COC(=O)[C@H]([C@H](O)CCl)NC(=O)[C@H]([C@H](O)C(=O)O)NC1=O (stereo not given in full) | 0.156 µg/mL (≈ 0.129 µM) | 0.02 µg/mL (≈ 0.0166 µM) | 10 µg/mL (≈ 8.28 µM) | – | – | ED50 [7]: 3.5 mg/kg |
| C/C=C1/NC(=O)[C@H]([C@H](C)O)NC(=O)[C@H](CCN)NC(=O)[C@H](CCCCN)NC(=O)[C@H](CC(=O)O)NC(=O)[C@@H](CCN)NC(=O)[C@@H](NC(=O)C[C@H](O)CCCCCCCCCCCCC)COC(=O)[C@H]([C@H](O)CCl)NC(=O)[C@H]([C@H](O)C(=O)O)NC1=O (stereo in doubt; form 1) | 0.039 µg/mL (≈ 0.0316 µM) | < 0.01 µg/mL | – | 0.156 µg/mL (≈ 0.126 µM) | 0.039 µg/mL (≈ 0.0316 µM) | MIC [4]: 0.312 µg/mL (≈ 0.252 µM) |
| C/C=C1/NC(=O)[C@H]([C@H](C)O)NC(=O)[C@H](CCN)NC(=O)[C@H](CCCCN)NC(=O)[C@H](CC(=O)O)NC(=O)[C@@H](CCN)NC(=O)[C@@H](NC(=O)CC(O)CCCCCCCCCCCCC)COC(=O)[C@H]([C@H](O)CCl)NC(=O)[C@H]([C@H](O)C(=O)O)NC1=O (stereo in doubt; form 1) | 0.156 µg/mL (≈ 0.126 µM) | < 0.01 µg/mL | 1.25 µg/mL (≈ 1.01 µM) | 0.312 µg/mL (≈ 0.252 µM) | 0.156 µg/mL (≈ 0.126 µM) | – |
| C/C=C1/NC(=O)[C@H]([C@H](C)O)NC(=O)[C@H](CCN)NC(=O)[C@H](CCCCN)NC(=O)[C@H](CC(=O)O)NC(=O)[C@@H](CCN)NC(=O)[C@@H](NC(=O)C[C@H](O)CCCCCCCCCCCCC)COC(=O)[C@H]([C@H](O)CCl)NC(=O)[C@H]([C@H](O)C(=O)O)NC1=O (stereo in doubt; form 2) | – | – | – | – | – | MIC [1]: 0.039 µg/mL (≈ 0.0316 µM); MIC [5]: 0.156 µg/mL (≈ 0.126 µM); MIC [6]: 0.02 µg/mL (≈ 0.0162 µM); MIC [4]: 0.625 µg/mL (≈ 0.506 µM) |
| C/C=C1/NC(=O)[C@H]([C@H](C)O)NC(=O)[C@H](CCN)NC(=O)[C@H](CCCCN)NC(=O)[C@H](CC(=O)O)NC(=O)[C@@H](CCN)NC(=O)[C@@H](NC(=O)CC(O)CCCCCCCCCCCCC)COC(=O)[C@H]([C@H](O)CCl)NC(=O)[C@H]([C@H](O)C(=O)O)NC1=O (stereo in doubt; form 2) | – | – | – | – | – | ED50 [7]: 2.5 mg/kg; MIC [1]: 0.156 µg/mL (≈ 0.126 µM); MIC [2]: 0.005 µg/mL (≈ 0.00405 µM); MIC [4]: 0.625 µg/mL (≈ 0.506 µM) |
